What is called pKi is the negative decadic logarithm of the Ki, by convention in mol/L. As usually defined, the pIC50 is −log10 of the IC50, conventionally taken in molar units. By IC50 is commonly meant the midpoint of a concentration-inhibition curve.

Molecules are shown by their SMILES. pIC50, pKi: −log10 of the molar value. The source made the active and inactive calls. Some results are limits rather than exact numbers.

The target of data set [1] is T1, Mu-type opioid receptor (Homo sapiens, UniProt P35372). The data set can be described thus: Displacement of [3H]-diprenorphine from human MOR expressed in CHO cell membranes after 80 mins by scintillation counting analysis. The note with it: cho. An outline of the steps: (§1)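 Competition binding on MOR-, DOR- or MDOR-CHO membranes used a fixed 3H-diprenorphine level against competitor concentration curves; 30°C, 80 min, GF/B filtration, scintillation counting. Nonspecific binding defined with 500 nM each DMT-Tic-Ala-OH and CTAP. Ki was derived from IC50 and the 3H-diprenorphine KD in each line; MDOR data fitted with a 2-site model. N = 3-4, mean ± SEM.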
T1 sequence (P35372 whole entry): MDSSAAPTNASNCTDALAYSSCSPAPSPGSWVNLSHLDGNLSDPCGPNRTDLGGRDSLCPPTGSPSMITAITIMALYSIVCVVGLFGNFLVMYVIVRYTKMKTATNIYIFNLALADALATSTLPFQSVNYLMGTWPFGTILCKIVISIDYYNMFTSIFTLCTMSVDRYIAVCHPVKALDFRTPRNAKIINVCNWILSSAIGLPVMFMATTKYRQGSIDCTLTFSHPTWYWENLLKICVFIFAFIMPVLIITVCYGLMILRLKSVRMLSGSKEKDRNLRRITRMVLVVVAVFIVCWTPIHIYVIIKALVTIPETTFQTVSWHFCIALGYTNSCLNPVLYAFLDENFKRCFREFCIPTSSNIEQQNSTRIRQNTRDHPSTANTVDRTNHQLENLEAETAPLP

Data set [2] has as its target T2, Opioid receptors; mu & delta (Homo sapiens, UniProt P41143+P35372). The data set can be described thus: Displacement of [3H]-diprenorphine from human mu-delta opioid receptor heterodimer expressed in CHO cell membranes at high site fraction after 80 mins by scintillation counting analysis relative to control. (In general: In a radioligand displacement assay an active substance lowers the binding of a labelled ligand.)

Data set [3] addresses T2, Opioid receptors; mu & delta. The data set can be described thus: Displacement of [3H]-diprenorphine from human mu-delta opioid receptor expressed in CHO cell membranes after 80 mins by scintillation counting analysis. The method, boiled down: as §1
The species named for data set [4] is Homo sapiens. The data set can be described thus: Selectivity ratio of KiH for human mu-delta opioid receptor heterodimer expressed in CHO cell membranes to Ki for human DOR expressed in CHO cell membranes. The class given is cell-based.
Data set [5] addresses T2, Opioid receptors; mu & delta. The data set is described as follows: Antagonist activity at human mu-delta opioid receptor heterodimer expressed in CHO cell membranes assessed as inhibition of CYM51010-induced [35S]-GTPgammaS binding at high site fraction preincubated for 5 mins followed by CYM51010 and [35S]-GTPgammaS addition measured after 80 mins relative to control. The class given is functional. An outline of the steps:
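35S-GTPγS coupling in MDOR-CHO membranes: 5 min antagonist pre-incubation, then 1 µM CYM51010 plus 0.1 nM 35S-GTPγS, 30°C for 80 min, filtration and scintillation read. A 3-variable 2-site antagonist fit gave FHIGH, the fraction of the high-potency site. N = 3-4 independent experiments.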
(Binding of GTPγS marks nucleotide exchange on a G protein.)

For data set [6], the target named is Delta-type opioid receptor (Homo sapiens, UniProt P41143). The data set is described as follows: Antagonist activity at human DOR expressed in CHO cell membranes assessed as inhibition of CYM51010-induced [35S]-GTPgammaS binding preincubated for 5 mins followed by CYM51010 and [35S]-GTPgammaS addition measured after 80 mins. In kind it is functional. The note with it: cho. The method, boiled down: (§2)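 Membranes from CHO cells stably expressing human opioid receptor (N-terminal tagged) were preincubated 5 min with antagonist concentration curves, then given 1 µM CYM51010 and 0.1 nM 35S-GTPγS; 30°C, 80 min, GF/B filtration, scintillation counting. Normalized to CYM51010 alone (100%) and vehicle (0%). Fits: 1-site for MOR/DOR (IC50), 2-site for MDOR (IC50HIGH). N = 3-4, duplicate, mean ± SEM.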
Delta-type opioid receptor, sequence (P41143 whole entry): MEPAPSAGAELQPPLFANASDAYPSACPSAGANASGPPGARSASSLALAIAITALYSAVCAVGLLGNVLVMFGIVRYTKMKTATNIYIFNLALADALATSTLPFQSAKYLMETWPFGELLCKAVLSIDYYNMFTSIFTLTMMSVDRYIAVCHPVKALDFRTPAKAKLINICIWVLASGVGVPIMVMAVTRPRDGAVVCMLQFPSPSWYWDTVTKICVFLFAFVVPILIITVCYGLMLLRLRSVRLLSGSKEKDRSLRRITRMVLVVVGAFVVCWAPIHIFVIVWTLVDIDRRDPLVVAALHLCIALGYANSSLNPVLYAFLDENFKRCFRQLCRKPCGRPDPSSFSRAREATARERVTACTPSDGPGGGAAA

Data set [7] addresses T1, Mu-type opioid receptor. The data set can be described thus: Antagonist activity at human MOR expressed in CHO cell membranes assessed as inhibition of CYM51010-induced [35S]-GTPgammaS binding preincubated for 5 mins followed by CYM51010 and [35S]-GTPgammaS addition measured after 80 mins. The class given is functional. The note with it: cho. The method, boiled down: as §2

For data set [8], the species on record is Homo sapiens. The data set can be described thus: Selectivity ratio of IC50H for human mu-delta opioid receptor heterodimer expressed in CHO cell membranes to IC50 for human DOR expressed in CHO cell membranes. In kind it is cell-based.
Data set [9] addresses T2, Opioid receptors; mu & delta. The data set can be described thus: Antagonist activity at human mu-delta opioid receptor heterodimer expressed in CHO cell membranes assessed as inhibition of DAMGO-induced [35S]-GTPgammaS binding preincubated for 5 mins followed by DAMGO and [35S]-GTPgammaS addition measured after 80 mins. The class given is functional. An outline of the steps: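 MDOR-CHO membranes were preincubated 5 min with antagonist concentration curve, then 1 µM DAMGO and 0.1 nM 35S-GTPγS were added. Incubated 30°C, 80 min; filter harvest, scintillation counting. Normalized to agonist alone and vehicle. N = 3 independent experiments in duplicate.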

Data set [10] concerns Mus musculus. The data set can be described thus: Antinociceptive activity in icv dosed CD1 mouse assessed as reduction in CYM51010-induced nociception pretreated for 5 mins followed by CYM51010 injection measured up to 2 hrs by tail flick assay. In kind it is functional. Background: Hot-plate and tail-flick tests time the reaction to a heat stimulus.
The test system of data set [11] is Mus musculus. The data set is described as follows: Antinociceptive activity in icv dosed CD1 mouse assessed as reduction in Deltorphin-2-induced nociception pretreated for 5 mins followed by Deltorphin-2 injection measured up to 2 hrs by tail flick assay. In kind it is functional.
The test system of data set [12] is Mus musculus. The data set is described as follows: Antinociceptive activity in CD1 mouse assessed as reduction in DSLET-induced nociception up to 10 nmol, icv pretreated for 5 mins followed by DSLET injection measured up to 2 hrs by tail flick assay. The class given is functional, organism-based.
For data set [13], the species on record is Mus musculus. The data set is described as follows: Antinociceptive activity in CD1 mouse assessed as reduction in morphine-induced nociception at 10 nmol pretreated for 5 mins followed by morphine injection measured up to 2 hrs by tail flick assay. In kind it is functional, organism-based. An outline of the steps:
(§3)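 Male CD-1 mice received 10 nmol icv (vehicle 2% DMSO/10% Tween80/88% water), 5 min before sc agonist. SNC80 was 10 mg/kg in 20% DMSO/10% Tween80/70% saline; morphine was given in saline. 52°C tail flick, 10 s cutoff, recorded over a 2 h time course; experimenter blinded.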

The species entered for data set [14] is Mus musculus. The data set can be described thus: Antinociceptive activity in CD1 mouse assessed as reduction in SNC80-induced nociception at 10 nmol pretreated for 5 mins followed by SNC80 injection measured up to 2 hrs by tail flick assay. In kind it is functional, organism-based. An outline of the steps:
as §3

The test system of data set [15] is Mus musculus. The data set is described as follows: Reduction in morphine dependence expression in acute morphine dependence ICR mouse model assessed as inhibition of naloxone-precipitated jumping behavior at 1 nmol, icv administered 5 mins prior to naloxone injection measured up to 20 mins relative to control. On the set-up: scale not given: the % may be the effect or the level left. The class given is functional. The method, boiled down:
(§4)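 Acute dependence: morphine 100 mg/kg sc, then naloxone 10 mg/kg ip 4 h later. 1 nmol icv or vehicle given 5 min before naloxone; one control arm had no naloxone. Mice observed 20 min in plexiglass cylinders; jumps counted, then urine and feces weighed.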

Data set [16] deals with Mus musculus. The data set is described as follows: Reduction in morphine dependence expression in chronic morphine dependence ICR mouse model assessed as inhibition of naloxone-precipitated jumping behavior at 1 nmol, icv administered 5 mins prior to naloxone injection measured up to 20 mins relative to control. The class given is functional. Details: scale not given: the % may be the effect or the level left. The method, boiled down:
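Chronic dependence: morphine sc twice daily at 10, 20 and 35 mg/kg on days 1-3, single 35 mg/kg on morning of day 4. Naloxone 30 mg/kg ip 4 h later. 1 nmol icv or vehicle 5 min before naloxone. Jumps counted over 20 min in plexiglass cylinders, then urine and feces weighed.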

The subject of data set [17] is Mus musculus. The data set can be described thus: Reduction in morphine dependence expression in acute morphine dependence ICR mouse model assessed as inhibition of naloxone-precipitated GI effects of withdrawal at 1 nmol, […] administered 5 mins prior to naloxone injection measured up to 20 mins. In kind it is functional, organism-based.
The subject of data set [18] is Mus musculus. The data set can be described thus: Reduction in morphine dependence expression in acute morphine dependence ICR mouse model assessed as reduction in jumping behavior at 1 nmol, icv up to 20 mins. The class given is functional, organism-based. The method, boiled down: as §4
Data set [19] concerns Mus musculus. The data set can be described thus: Effect on tail flick response in CD1 mouse up to 10 nmol, icv measured up to 2 hrs. Conditions: in vivo, icv_or_intrathecal. The class given is ADME, organism-based. The method, boiled down: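 Naïve male CD-1 mice were given a dose range up to 10 nmol icv, 5 min before icv vehicle in place of agonist. Tail flick latency in 52°C water (10 s cutoff) recorded over 2 h, baseline first; experimenter blinded.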

Data set [20] concerns Mus musculus. The data set is described as follows: Reduction in morphine dependence expression in chronic morphine dependence ICR mouse model assessed as inhibition of naloxone-precipitated GI effects of withdrawal at 1 nmol, […] administered 5 mins prior to naloxone injection measured up to 20 mins. In kind it is functional, organism-based.
Data set [21] has as its system Mus musculus. The data set is described as follows: Reduction in morphine dependence expression in acute morphine dependence ICR mouse model assessed as reduction in GI output at 1 nmol, icv up to 20 mins. The class given is functional, organism-based. The method, boiled down: as §4

T2 sequence (P35372 whole entry, looked up): as the sequence (P35372 whole entry) above
T2 sequence (P41143 whole entry, looked up): as the sequence (P41143 whole entry) above

For the molecule `N[C@@H](Cc1ccc(O)cc1)C(=O)N1Cc2ccccc2C[C@@H]1C(=O)NCC(=O)NCCCCC(=O)N[C@H](CCCCNC(=O)CCCCNC(=O)CNC(=O)[C@@H](Cc1cccc2ccccc12)NC(=O)[C@H](Cc1ccccc1)NC(=O)[C@@H]1CCCN1C(=O)[C@@H](N)Cc1ccc(O)cc1)C(=O)O`, the negative-log Ki (pKi) at Mu-type opioid receptor [1] is less than 6.00. Further, the Imax came to 11% in [2] and 39% in [5]. Moreover, the KiH in data set [3] came to 0.63 nM. Moreover, the Ratio Ki in the data set listed under Homo sapiens [4] was determined as 133. The values for the negative logarithm of the IC50 (pIC50) (in data set [6]; at Mu-type opioid receptor [7]) were 7.12 and less than 6.00, respectively. Besides, in the data set listed under Homo sapiens [8], the Ratio IC50 was determined as 89. Also, the half-maximal inhibitory concentration (IC50) in data set [9] turned out to be 153 nM. The A50 in the data set with Mus musculus [10] amounted to 2.04 nmol; with Mus musculus [11], 7.77 nmol. Also, the Activity result was “Dose-dependent effect” in the data set with Mus musculus [10]; “Dose-dependent effect” with Mus musculus [11]; 53.2% in the data set on Mus musculus [15]; 85.2% with Mus musculus [16]; “Non-Toxic” in the data set on Mus musculus [19]. In addition, the outcome in the data set with Mus musculus [12], in the data set listed under Mus musculus [14], with Mus musculus [17] and with Mus musculus [18] was inactive. For the same molecule, the result in the data set filed under Mus musculus [13], in the data set on Mus musculus [20] and in the data set on Mus musculus [21] was Active.
